Results reported in ChEMBL document CHEMBL1157562, “Piperazinyl glutamate pyridines as potent orally bioavailable P2Y12 antagonists for inhibition of platelet aggregation” (J Med Chem, 2010).

Columns and labels:
P2Y purinoceptor 12 = P2Y purinoceptor 12 (Homo sapiens, UniProt Q9H244); experiment: Displacement of [33P]ADP from human recombinant P2Y12 receptor expressed in CHO cells; format: cell-based
Summary of the method: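 Washed membranes from CHO cells expressing synthetic human P2Y12, incubated 1 h at room temperature with 0.2 nM 33P-MeSADP in 50 mM Tris/100 mM NaCl/1 mM EDTA. Compound was tested as a 7-point 3-fold series in triplicate. Nonspecific binding was defined with 300 nM 2-MeSADP, followed by filtration.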

[1] = Antiplatelet aggregation activity against adenosine diphosphate-induced human platelet rich plasma assessed as inhibition of platelet aggregation by turbidimetric method; format: functional; conditions: Homo sapiens, Platelet, Plasma
Summary of the method: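 Human PRP, prepared by two-step centrifugation and adjusted to 330 000 platelets/μL with PPP. Compound was preincubated 5 min at 37 °C in 0.5% DMSO, then 20 μM ADP was added. OD626 was read kinetically for 15 min at 37 °C with mixing between reads.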

Chain of P2Y purinoceptor 12 (Q9H244 whole entry): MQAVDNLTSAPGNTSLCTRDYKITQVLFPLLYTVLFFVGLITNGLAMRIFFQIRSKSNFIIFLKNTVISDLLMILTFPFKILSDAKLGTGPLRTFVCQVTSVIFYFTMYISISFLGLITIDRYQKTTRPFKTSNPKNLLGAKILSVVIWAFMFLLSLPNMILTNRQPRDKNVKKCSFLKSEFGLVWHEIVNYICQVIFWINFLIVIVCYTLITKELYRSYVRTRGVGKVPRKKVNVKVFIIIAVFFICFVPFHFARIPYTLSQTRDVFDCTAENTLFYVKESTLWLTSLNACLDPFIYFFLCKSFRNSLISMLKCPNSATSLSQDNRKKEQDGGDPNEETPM

Row | Ki (P2Y purinoceptor 12) | IC50 [1] | SMILES
1 | 0.046 µM | 82 µM | O=C(O)CC[C@H](NC(=O)c1cccc(-c2ccccc2)n1)C(=O)N1CCN(C(=O)OCC2CCCC2)CC1
2 | > 3.59 µM | > 100 µM | CC(C)C(=O)N1CCN(C(=O)[C@H](CCC(=O)O)NC(=O)c2cccc(-c3ccccc3)n2)CC1
3 | > 2.71 µM | > 100 µM | CCCCCCN1CCN(C(=O)[C@H](CCC(=O)O)NC(=O)c2cccc(-c3ccccc3)n2)CC1
4 | 0.025 µM | > 10 µM | CCCCCOC(=O)N1CCN(C(=O)[C@H](CCC(=O)O)NC(=O)c2cc(NC(=O)COC)cc(-c3ccccc3)n2)CC1
5 | > 3.59 µM | > 100 µM | CCS(=O)(=O)N1CCN(C(=O)[C@H](CCC(=O)O)NC(=O)c2cccc(-c3ccccc3)n2)CC1
6 | 1.43 µM | > 100 µM | CCCCC(=O)N1CCN(C(=O)[C@H](CCC(=O)O)NC(=O)c2cccc(-c3ccccc3)n2)CC1
7 | 0.018 µM | 70 µM | O=C(O)CC[C@H](NC(=O)c1cccc(-c2ccccc2)n1)C(=O)N1CCN(C(=O)OCCCC(F)(F)F)CC1
8 | 0.0021 µM | > 100 µM | CCCCCOC(=O)N1CCN(C(=O)[C@H](CCC(=O)O)NC(=O)c2cc(N(C)CCOC)cc(-c3ccccc3)n2)CC1
9 | 0.842 µM | > 100 µM | O=C(O)CC[C@H](NC(=O)c1cccc(-c2ccccc2)n1)C(=O)N1CCN(S(=O)(=O)c2ccccc2)CC1
10 | 0.055 µM | > 100 µM | CCCCCNC(=O)N1CCN(C(=O)[C@H](CCC(=O)O)NC(=O)c2cccc(-c3ccccc3)n2)CC1
11 | 0.15 µM | > 100 µM | Cc1cccc(N2CCN(C(=O)[C@H](CCC(=O)O)NC(=O)c3cc(-c4ccccc4)cc(-c4ccccc4)n3)CC2)c1
12 |  | > 100 µM | COC(=O)N1CCN(C(=O)[C@H](CCC(=O)O)NC(=O)c2cccc(-c3ccccc3)n2)CC1
13 | 0.28 µM | > 100 µM | CC(C)OC(=O)N1CCN(C(=O)[C@H](CCC(=O)O)NC(=O)c2cccc(-c3ccccc3)n2)CC1
14 | 0.047 µM | > 100 µM | O=C(O)CC[C@H](NC(=O)c1cccc(-c2ccccc2)n1)C(=O)N1CCN(C(=O)OC2CCCC2)CC1
15 | > 3.59 µM | > 100 µM | CCC(=O)N1CCN(C(=O)[C@H](CCC(=O)O)NC(=O)c2cccc(-c3ccccc3)n2)CC1
16 | > 3.59 µM | > 100 µM | CN(C)CC(=O)N1CCN(C(=O)[C@H](CCC(=O)O)NC(=O)c2cccc(-c3ccccc3)n2)CC1
17 |  | 62 µM | CCCOC(=O)N1CCN(C(=O)[C@H](CCC(=O)O)NC(=O)c2cccc(-c3ccccc3)n2)CC1

Row | Ki (P2Y purinoceptor 12) | IC50 [1] | SMILES
18 | > 5.7 µM | > 100 µM | Cc1cccc(N2CCN(C(=O)[C@H](CCC(=O)O)NC(=O)c3cc(-c4ccccc4)ccn3)CC2)c1
19 | 0.079 µM | > 100 µM | C#CCCOC(=O)N1CCN(C(=O)[C@H](CCC(=O)O)NC(=O)c2cccc(-c3ccccc3)n2)CC1
20 | 0.0086 µM | > 10 µM | CCCCCOC(=O)N1CCN(C(=O)[C@H](CCC(=O)O)NC(=O)c2cc(CC3CCCCC3)cc(-c3ccccc3)n2)CC1
21 | > 3.8 µM | > 100 µM | CCCN1CCN(C(=O)[C@H](CCC(=O)O)NC(=O)c2cccc(-c3ccccc3)n2)CC1
22 | 0.0027 µM | > 10 µM | CCCCCOC(=O)N1CCN(C(=O)[C@H](CCC(=O)O)NC(=O)c2cc(NC(=O)NC(C)C)cc(-c3ccccc3)n2)CC1
23 | 0.045 µM | > 100 µM | CCCN(CCC)c1cc(C(=O)N[C@@H](CCC(=O)O)C(=O)N2CCN(C(=O)OCC)CC2)nc(-c2ccccc2)c1
24 | 0.356 µM | > 100 µM | CCOC(=O)N1CCN(C(=O)[C@H](CCC(=O)O)NC(=O)c2cc(-c3ccccc3)nc(-c3ccccc3)n2)CC1
25 | 1.31 µM | > 100 µM | Cc1cccc(N2CCN(C(=O)[C@H](CCC(=O)O)NC(=O)c3cccc(-c4ccccc4)c3)CC2)c1
26 | > 5.68 µM | > 100 µM | CC(C)(C)OC(=O)CC[C@H](NC(=O)c1cccc(-c2ccccc2)n1)C(=O)N1CCNCC1
27 | 0.196 µM | > 100 µM | O=C(O)CC[C@H](NC(=O)c1cccc(-c2ccccc2)n1)C(=O)N1CCN(C(=O)OCc2ccccc2)CC1
28 | 0.0062 µM | > 10 µM | CCCCCOC(=O)N1CCN(C(=O)[C@H](CCC(=O)O)NC(=O)c2cc(NC(C)=O)cc(-c3ccccc3)n2)CC1
29 | > 5.7 µM | > 100 µM | CCOC(=O)N1CCN(C(=O)[C@H](CCC(=O)O)NC(=O)c2cc(-c3ccccc3)ccn2)CC1
30 | > 3.59 µM | > 100 µM | CCCCCN1CCN(C(=O)[C@H](CCC(=O)O)NC(=O)c2cccc(-c3ccccc3)n2)CC1
31 | > 3.59 µM | > 100 µM | CC(=O)N1CCN(C(=O)[C@H](CCC(=O)O)NC(=O)c2cccc(-c3ccccc3)n2)CC1
32 | 0.288 µM | 80 µM | CCNC(=O)N1CCN(C(=O)[C@H](CCC(=O)O)NC(=O)c2cccc(-c3ccccc3)n2)CC1
33 | 0.015 µM | > 100 µM | O=C(O)CC[C@H](NC(=O)c1cccc(-c2ccccc2)n1)C(=O)N1CCN(C(=O)OCCC2CC2)CC1
